The values below come from article PMC7316630 (Nature immunology, 2020).

Structures can show the parent of a compound that is named as a salt. Peptide text beside a SMILES is read from it. * marks the point of attachment. Cbz = O=C(OCc1ccccc1)*; CH2F = FC* Bounds are passed on as bounds.

The target of one test is T1, human GSDMD (Homo sapiens, UniProt P57764).
T1 sequence (P57764 1-484): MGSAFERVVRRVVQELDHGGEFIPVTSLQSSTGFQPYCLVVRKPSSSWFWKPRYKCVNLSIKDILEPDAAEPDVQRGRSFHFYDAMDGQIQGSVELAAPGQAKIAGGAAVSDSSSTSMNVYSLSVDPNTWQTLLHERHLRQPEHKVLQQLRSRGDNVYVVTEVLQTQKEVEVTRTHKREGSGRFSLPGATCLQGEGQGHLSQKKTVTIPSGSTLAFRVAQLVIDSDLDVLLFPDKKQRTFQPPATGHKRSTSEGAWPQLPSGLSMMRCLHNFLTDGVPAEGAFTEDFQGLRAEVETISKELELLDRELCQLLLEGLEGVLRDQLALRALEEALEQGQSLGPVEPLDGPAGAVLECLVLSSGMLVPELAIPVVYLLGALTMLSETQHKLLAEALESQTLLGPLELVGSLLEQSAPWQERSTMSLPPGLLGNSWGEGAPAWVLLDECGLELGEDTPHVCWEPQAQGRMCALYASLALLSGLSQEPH
The test is classed as biochemical. The conditions noted are these: for Inhibition of GSDMD and caspase-11-mediated liposome leakage (in words): GSDMD 0.3 μM plus caspase-11 0.15 μM, LDC7559 at up to 50 μM.

Another test concerns LPS-primed iBMDMs. Kind of test: Immunoblot of caspase-1, GSDMD, pro-IL-1β cleavage and IL-1β release. It is filed as cell-based, mouse. The note with it: 1 hr before nigericin; lysates 1 hr later. The essentials:
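Mouse iBMDMs were pretreated for 1 hr with test compound, Bay 11-7082, necrosulfonamide or z-VAD-fmk, then given nigericin. Whole cell lysates and culture supernatants were harvested 1 hr after nigericin and immunoblotted with the indicated antibodies. Data come from three independent experiments.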
In general terms: A western blot detects proteins with antibodies after separation by electrophoresis.

Test [1] deals with LPS-primed THP-1 cells. Kind of test: ASC speck formation, immunofluorescence. The test is classed as cell-based, human. The note with it: 30 μM, 1 hr before nigericin; 20 min after nigericin. In short, it runs like this: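 THP-1 cells were differentiated with 50 nM PMA for 36 hrs, primed with LPS (1 μg/ml) for 4 hrs, and pretreated with test compound, vehicle or z-VAD-fmk, then given nigericin (20 μM). Cells on coverslips were fixed in 4% paraformaldehyde for 15 min, permeabilized in 0.1% Triton X-100 for 5 min and blocked in 5% BSA for 1 hr. ASC was then immunostained.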

Test [2] relates to LPS-primed THP-1 cells. Nature of the test: Immunoblot of caspase-1, GSDMD, pro-IL-1β cleavage and IL-1β release. The test is classed as cell-based, human. The conditions noted are these: 30 μM, 1 hr before nigericin.
Test [3] concerns LPS-primed THP-1 cells. Nature of the test: GSDMD membrane staining and pyroptotic bubbles, confocal microscopy. It is filed as cell-based, human. The conditions noted are these: 30 μM; 30 min after nigericin. In short, it runs like this: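 PMA-differentiated THP-1 cells were primed with LPS (1 μg/ml, 4 hrs), pretreated for 1 hr and given nigericin. They were fixed (4% PFA), permeabilized (0.1% Triton X-100), blocked (5% BSA) and stained with an in-house mouse monoclonal anti-GSDMD antibody. Confocal images were scored for cells with membrane GSDMD staining and pyroptotic bubbles across 40 high-power fields per sample, in 5 independent experiments. Two-tailed Student's t-test was used.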

The subject of another test is iBMDM. Kind of test: LPS transfection-induced IL-1β secretion, ELISA. The test is classed as cell-based, mouse. The note with it: 2.5 h; potency comparable to z-VAD-fmk.
A further test relates to C57BL/6J mice. Kind of test: LPS-induced sepsis, survival. It is filed as in vivo, mouse. The note with it: LPS 25 mg/kg; 50 mg/kg i.p. 4 hrs before and daily after LPS.
The next test has as its system Mouse iBMDMs. Nature of the test: AIM2 inflammasome cell death, poly. The test is classed as cell-based. The conditions noted are these: 5–40 μM, 1 hr pretreatment, 4 hrs.
For the next test, the system named is THP-1. Nature of the test: Nigericin-induced IL-1β secretion, ELISA. It is filed as cell-based, human. The note with it: potency comparable to z-VAD-fmk. For orientation: In an ELISA, binding on a coated surface is turned into a signal by an enzyme label.
In a further test the target is T2, pre-cleaved mouse GSDMA3 (Mus musculus, UniProt Q5Y4Y6).
T2 sequence (Q5Y4Y6 with tags, fused parts or gaps limits assumed): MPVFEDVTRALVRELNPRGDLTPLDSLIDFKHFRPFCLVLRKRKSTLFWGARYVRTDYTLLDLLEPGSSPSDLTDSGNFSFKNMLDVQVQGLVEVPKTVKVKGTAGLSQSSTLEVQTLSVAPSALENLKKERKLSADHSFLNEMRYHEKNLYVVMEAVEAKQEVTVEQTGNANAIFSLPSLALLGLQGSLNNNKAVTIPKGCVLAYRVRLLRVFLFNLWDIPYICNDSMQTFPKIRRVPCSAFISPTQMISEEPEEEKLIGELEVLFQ
Kind of test: Liposome leakage by pre-cleaved GSDMA3. The test is classed as biochemical. The conditions noted are these: pre-cleaved mouse GSDMA3 0.3 μM.

A further test deals with LPS-primed THP-1. Kind of test: LPS + nigericin cell death with or without Cu. It is filed as cell-based, human. The note with it: with versus without Cu(II).
The next test has as its system HT-29 cells. Kind of test: Necroptosis induced by TNF, SMAC mimetic and z-VAD-fmk, CellTiter-Glo. The conditions noted are these: disulfiram 10 and 50 μM, NSA 2 μM, Nec 10 μM; 1 hr pretreatment; 24 hrs. The test is classed as cell-based. In short, it runs like this: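 HT-29 cells were pretreated for 1 hr. Necroptosis was then induced with TNF (20 ng/ml), SMAC mimetic (100 nM) and z-VAD-fmk (20 μM). Viability was read 24 hrs later as ATP by CellTiter-Glo luminescence.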
A general note: ATP-based viability assays read luminescence as a measure of living cells.

On to `COc1ccccc1-c1cc2n(n1)Cc1ccc(NC(C)=O)cc1OC2` [LDC7559], for which the “Inhibition of GSDMD and caspase-11-mediated liposome leakage (in words)” value (“Inhibition … (in words)” below) on human GSDMD is reported as “no activity”.

With `Cc1ccc(S(=O)(=O)/C=C/C#N)cc1` [Bay 11–7082], the “Proteolytic processing of caspase-1, GSDMD and pro-IL-1β” value (“Proteolytic processing” below) with LPS-primed iBMDMs is “inhibited”. Also, at human GSDMD, the “Inhibition … (in words)” value is “moderately inhibited”.

Consider `COC(=O)/C=C/C(=O)OC` [DMF, dimethyl fumarate], for which, on human GSDMD, the “Inhibition … (in words)” value is given as “hardly any activity”.

As for `COC(=O)C[C@H](NC(=O)[C@H](C)NC(=O)[C@@H](NC(=O)OCc1ccccc1)C(C)C)C(=O)CF` [z-VAD-fmk] (Cbz-Val-Ala-Asp(OMe)-CH2F), the ASC speck formation entry with LPS-primed THP-1 cells [1] is listed as “not inhibited”. Further, the “Proteolytic processing” value with LPS-primed THP-1 cells [2] (lysates 1 hr later) is “inhibited the processing of all 3 proteins”. Also, in the test with LPS-primed THP-1 cells [3], the “GSDMD membrane staining and appearance of pyroptotic bubbles” value is “completely blocked”.

Regarding `CN(C)C/C=C/C(=O)Nc1cc2c(Nc3ccc(F)c(Cl)c3)ncnc2cc1O[C@H]1CCOC1` [afatinib], the “Inhibition … (in words)” value at human GSDMD was “hardly any activity”.

Consider `CCN(CC)C(=S)SSC(=S)N(CC)CC` [C-23, tetraethylthiuram disulfide], for which the “LPS transfection-induced IL-1β secretion” value in the test on iBMDM is on record as “inhibited”. The ASC speck formation result in the test on LPS-primed THP-1 cells [1] is listed as “only modestly inhibited”. For the same compound, the “Survival of Casp1–/– mice” value in the test with C57BL/6J mice is recorded as “protected”. Besides, the “Effect on AIM2 inflammasome-triggered cell death” value in the test with Mouse iBMDMs is listed as “impaired cell death in a dose-dependent manner”. The “Nigericin-induced IL-1β secretion” value in the test on THP-1 is reported as “inhibited”. Further, the “Inhibition of pore formation of pre-cleaved GSDMA3” value on pre-cleaved mouse GSDMA3 was “did not inhibit”. For the same compound, the “Decrease of IC50 for inhibiting pyroptosis with Cu(II)” value in the test on LPS-primed THP-1 is given as 24 fold. The “IL-1β in culture supernatant” value in the test on LPS-primed THP-1 cells [2] (immunoblot) is “no IL-1β was detected”. Also, in the test on HT-29 cells, the “Effect on necroptosis (cell viability)” value is recorded as “no effect”. Also, the “Incubation time at which inhibition of liposome leakage was seen” value at human GSDMD (preincubation with GSDMD 2–90 min, 0–5.6 μM) is on record as not above 2 min.

Consider `COc1nccnc1NS(=O)(=O)c1ccc(NC(=O)/C=C/c2ccc([N+](=O)[O-])s2)cc1` [NSA, necrosulfonamide], for which the “Proteolytic processing” value in the test with LPS-primed iBMDMs is “inhibited”. The “Effect on necroptosis (cell viability)” value in the test on HT-29 cells is listed as “blocked”. The “Inhibition … (in words)” value at human GSDMD is “moderately inhibited”.

For `CN1C(=O)C(Cc2c[nH]c3ccccc23)NC1=S` (centres unmarked) [necrostatin-1], the “Effect on necroptosis (cell viability)” value with HT-29 cells is “blocked”.

As to `C=CC(=O)N1CCC[C@@H](n2nc(-c3ccc(Oc4ccccc4)cc3)c3c(N)ncnc32)C1` [ibrutinib], the “Inhibition … (in words)” value at human GSDMD is listed as “hardly any activity”.
